An excerpt weighted towards active compounds, which were near 2.2% of everything screened.
DENV2 CPE rescue: inhibitors of DENV2 cytopathic effect; DENV2-infected cells, cytopathic effect rescue, plate reader; CPE inhibition, % at 9.99 µM; 1.7% of 350,000 active; AID 651640; in the data active = CPE inhibition above about 20%, passing the limit was not always enough; inconclusive = no clear call, values can overlap the other calls; tested in BHK-21 cells;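 note: 0% = median of neutral control wells and 100% = median of positive control wells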
Statin myotox sup: suppressors of simvastatin-induced myotoxicity in C2C12 myotubes. ATP luminescence, 48 h; scaled: DMSO 0, geranylgeraniol control 100. AID 602340. 0.78% of 330,000 active. rescue of ATP level, % at 7.49 µM;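 active = mean ATP rescue above about 67%, or every replicate alone reaching that limit, limit read from the data, passing the limit was not always enough; inconclusive = no clear call, values can overlap the other calls; inactive = mean under the limit and some replicate under it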;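 note: myotubes were challenged with 10 µM simvastatin during compound exposure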
E-selectin induc: E-selectin induction on HUVECs; P16581; HUVEC E-selectin immunofluorescence imaging; normalized: neutral wells 0, TNF-alpha wells 100; activation, % at 7.58 µM; 0.37% of 260,000 active;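 active = mean E-selectin-positive cell signal at least 10% of the positive control, reached in at least 60% of replicates, without over 20% cell loss; inconclusive = no rule given, readout overlaps actives, possibly toxicity-flagged; inactive = the rest, including those meeting only one limit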
Target sequence (P16581 whole entry, looked up): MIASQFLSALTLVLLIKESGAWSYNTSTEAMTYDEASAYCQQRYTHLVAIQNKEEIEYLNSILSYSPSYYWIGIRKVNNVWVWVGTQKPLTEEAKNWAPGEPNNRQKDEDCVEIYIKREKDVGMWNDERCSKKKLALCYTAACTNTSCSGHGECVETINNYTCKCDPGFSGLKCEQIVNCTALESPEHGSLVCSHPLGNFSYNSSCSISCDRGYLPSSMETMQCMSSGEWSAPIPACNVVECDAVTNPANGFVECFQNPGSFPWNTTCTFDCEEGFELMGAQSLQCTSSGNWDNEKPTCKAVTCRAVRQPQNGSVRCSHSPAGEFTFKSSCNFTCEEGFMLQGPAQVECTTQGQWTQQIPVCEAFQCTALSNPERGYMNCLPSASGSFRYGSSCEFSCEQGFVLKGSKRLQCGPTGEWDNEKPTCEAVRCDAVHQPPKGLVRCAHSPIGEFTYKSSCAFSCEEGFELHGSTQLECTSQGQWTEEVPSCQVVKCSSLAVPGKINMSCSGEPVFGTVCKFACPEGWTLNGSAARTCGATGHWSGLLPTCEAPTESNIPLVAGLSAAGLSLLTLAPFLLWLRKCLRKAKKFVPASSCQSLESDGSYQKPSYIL
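Read-out: % PE-positive cells | Test system: HUVEC | Doses: One compound dose added by pin transfer | Buffer or medium: EGM-2 over gelatin coat | Signal: Immunofluorescence imaging | Benchmarks: TNF-alpha, DMSO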
Active calls of the source: *; ? = inconclusive; / = not tested or not shown.

SMILES | DENV2 CPE rescue | Statin myotox sup | E-selectin induc
COc1ccc(NC(=O)N(C)C[C@H]2Oc3ccc(NS(=O)(=O)c4c(C)noc4C)cc3C(=O)N([C@@H](C)CO)C[C@H]2C)cc1 | 9.7 | 9.0 | -0.9
O=C(C[C@@H]1C=C[C@H](NC(=O)c2ccc3c(c2)OCO3)[C@H](CO)O1)NCc1ccc(Cl)cc1 | -4.9 | 2.1 | 0.7
COc1ccc(CN(C)C[C@H]2Oc3ccc(NC(=O)C4CCCCC4)cc3C(=O)N([C@@H](C)CO)C[C@@H]2C)cc1 | -2.8 | -3.9 | -0.3
CCCNC(=O)N1[C@@H](CO)[C@@H]2c3ccccc3N(C(=O)NC(C)C)C[C@@H]21 | -4.8 | -0.3 | 0.0
Cc1noc(C)c1NC(=O)N(C)C[C@H]1Oc2ncc(C#CC3CCCC3)cc2C(=O)N([C@H](C)CO)C[C@H]1C | -1.1 | 25.6 | -3.2
Cn1cnc(S(=O)(=O)N[C@H]2CC[C@@H](CC(=O)NCC3CC3)O[C@H]2CO)c1 | 0.1 | -0.3 | -0.4
O=C(Cc1ccccc1)N1CC[C@@H]2[C@H]1c1cc(-c3ccccc3)ccc1N[C@@H]2CO | -10.1 | 1.4 | -0.7
Cc1noc(C)c1S(=O)(=O)N(C)C[C@@H]1Oc2ccc(NS(=O)(=O)c3ccc(F)cc3)cc2CC(=O)N([C@H](C)CO)C[C@H]1C | 8.0 | 4.2 | -0.3
CCOC(=O)c1c(CC(C)C)csc1/N=C/C1C(=O)CCCC1=O | ? | / | 33.2*
CC1CCN(c2nc3c(=O)[nH]c(N)nc3n2[C@@H]2O[C@H](CO)[C@@H](O)[C@H]2O)CC1 | 3.1 | 2.3 | 69.0*
C[C@H](NC(=O)OCc1ccccc1)C(=O)NNC(=O)[C@H](Cc1ccccc1)NC(=O)OC(C)(C)C | 3.5 | 4.9 | /
C[C@@H]1CN([C@H](C)CO)C(=O)c2cc(N(C)C)ccc2O[C@@H](C)CCCCO[C@@H]1CN(C)CC1CCCCC1 | 9.1 | -10.4 | 0.0
CC(C)(CSc1ncccn1)NS(=O)(=O)c1ccccc1 | ? | 119.6* | 0.0
O=C(NCc1ccco1)C(c1ccc(F)cc1)N(Cc1cccnc1)C(=O)Cn1nnc2ccccc21 (centres undefined) | / | 101.8* | /
CC(C)CC#Cc1ccc([C@@H]2[C@H](CO)N3C(=O)CN(C(=O)c4cnccn4)C[C@@H]23)cc1 | 9.8 | / | 1.1
C[C@H](CO)N1C[C@H](C)[C@@H](CN(C)S(C)(=O)=O)Oc2cc(C#CCN(C)C)ccc2S1(=O)=O | -1.0 | 9.6 | -0.1
COC(=O)NNC(=O)C12CC3CC(CC(C3)C1)C2 | ? | -1.2 | 0.1
C[C@@H]1CN([C@H](C)CO)C(=O)c2cc(NC(=O)Cn3cnnn3)ccc2O[C@@H]1CN(C)C(=O)Nc1ccc(C(F)(F)F)cc1 | 58.8* | -28.7 | -2.0
CC1(NC(=O)c2cc(Cl)nc3ccccc23)CCS(=O)(=O)C1 (centres undefined) | 54.3* | 3.3 | /
C[C@H]1CN([C@@H](C)CO)S(=O)(=O)c2ccc(C#Cc3ccccc3)cc2O[C@@H]1CN(C)S(=O)(=O)c1cn(C)cn1 | 34.1* | 40.2 | 0.7
C[C@@H]1CCCCO[C@H](CN(C)C(=O)Cc2ccccc2)[C@@H](C)CN([C@H](C)CO)C(=O)c2cc(NS(=O)(=O)c3ccc(Cl)cc3)ccc2O1 | 53.5* | / | 1.5
C[C@H](CO)N1C[C@H](C)[C@H](CN(C)C(=O)Nc2ccc(C(F)(F)F)cc2)OCCCC[C@H](C)Oc2ccc(NS(C)(=O)=O)cc2C1=O | ? | / | 0.0
CC1c2ccccc2N(S(=O)(=O)c2ccccc2)C1C (centres undefined) | 5.3 | 2.4 | -0.1
CCC(=O)N1CC2(C1)[C@H](c1ccccc1)[C@@H](CO)N2S(=O)(=O)Cc1ccccc1 | -14.0 | / | 0.2
Cc1ccc(S(=O)(=O)N[C@@H](CC(C)C)C(=O)N2CCC(C(=O)N[C@@H](Cc3ccccc3)C(=O)O)CC2)cc1 | -3.4 | 3.4 | /
SMILES | DENV2 CPE rescue | Statin myotox sup | E-selectin induc
COc1c(Cl)cc(Cl)cc1C(=O)n1nc(C)cc1C | / | 97.6* | /
Cc1cc(C)n(CC(O)COc2cccc(OCC(O)Cn3nc(C)cc3C)c2)n1 (centres undefined) | / | 91.0* | /
Cc1noc(C)c1NC(=O)Nc1ccc2c(c1)C(=O)N([C@H](C)CO)C[C@H](C)[C@H](CN(C)S(=O)(=O)c1c(C)noc1C)OCCCC[C@@H](C)O2 | -6.5 | 38.6 | -0.1
O=S(=O)(c1ccc(F)cc1)N1CC[C@@H]2[C@@H](CO)Nc3ccc(-c4ccc(F)cc4)cc3[C@@H]21 | 51.1* | 3.1 | -0.4
Cc1ccc(S(=O)(=O)N(C)C[C@H]2Oc3cc(C4=CCCC4)ccc3S(=O)(=O)N([C@@H](C)CO)C[C@@H]2C)cc1 | 3.2 | -25.1 | 0.0
CO[C@@H]1CN(C)C(=O)c2ccc(NC(=O)Nc3cc(F)ccc3F)cc2OC[C@H](C)N(C)C[C@@H]1C | -4.9 | 0.6 | 0.1
COc1ccc2c(Cl)c(-c3nnc(SCC(N)=O)n3C)sc2c1 | 1.4 | 13.6 | /
N#C[C@H]1[C@H](c2ccccc2)[C@H](CO)N1C(=O)Cc1ccccc1 | -2.0 | 5.7 | 0.3
C[C@@H]1CN([C@@H](C)CO)S(=O)(=O)c2ccc(C#CC(C)(C)O)cc2O[C@H]1CN(C)C(=O)C1CC1 | / | 5.1 | 1.1
Cc1ccc(S(=O)(=O)Nc2ccc3c(c2)C(=O)N([C@@H](C)CO)C[C@H](C)[C@@H](CN(C)C(=O)Nc2ccc(C(F)(F)F)cc2)OCCCC[C@@H](C)O3)cc1 | -2.0 | / | -0.1
CCCN1C[C@@H](C)[C@H](OC)CN(C)C(=O)c2cc(NC(=O)Nc3cccc(OC)c3)ccc2OC[C@@H]1C | / | 15.1 | 0.2
COc1ccc(CN(C)C[C@H]2Oc3ccc(NS(=O)(=O)c4ccc(Cl)cc4)cc3CC(=O)N([C@H](C)CO)C[C@H]2C)cc1 | 12.4 | 62.7 | 0.1
C[C@@H]1CN([C@@H](C)CO)C(=O)c2cc(NS(=O)(=O)c3ccc(F)cc3)ccc2O[C@@H]1CN(C)S(C)(=O)=O | / | / | -3.0
Cc1ccc(S(=O)(=O)CCC(=O)Nc2cccc(Cl)c2)cc1 | 7.2 | 107.8* | 0.0
C[C@H]1CN([C@@H](C)CO)C(=O)c2cc(NS(=O)(=O)c3ccccc3)ccc2O[C@@H]1CN(C)S(=O)(=O)c1cn(C)cn1 | 8.4 | -34.3 | 0.2
O=C(CC1CC1)N1CC2(C1)[C@H](c1ccccc1)[C@@H](CO)N2Cc1ccc(F)cc1 | 3.1 | / | -0.1
COc1ccc(NC(=O)N(C)C[C@H]2Oc3ccc(NS(=O)(=O)c4ccc(OC)cc4)cc3C(=O)N([C@H](C)CO)C[C@H]2C)cc1 | -3.4 | 18.0 | 0.5
Cc1noc(C)c1S(=O)(=O)Nc1ccc2c(c1)C(=O)N([C@H](C)CO)C[C@H](C)[C@H](CN(C)C(=O)NC(C)C)O2 | -9.7 | / | -0.1
COc1ccc(S(=O)(=O)Nc2ccc3c(c2)C(=O)N([C@@H](C)CO)C[C@@H](C)[C@@H](CN(C)C(=O)Nc2c(C)noc2C)OCCCC[C@H](C)O3)cc1 | 4.1 | 38.9 | 0.2
CCCc1cn(CC[C@@H]2CC[C@@H](NC(=O)C3CCCCC3)[C@H](CO)O2)nn1 | 1.3 | -7.0 | -0.4
Cc1ccc(S(=O)(=O)N[C@@H]2CC[C@H](CC(=O)NCc3ccc(Cl)c(Cl)c3)O[C@H]2CO)cc1 | 21.7* | -10.4 | 0.8
COc1ccccc1NC(=O)C(C)OC(=O)C1CCN(S(=O)(=O)c2ccccc2C(F)(F)F)CC1 (centres undefined) | 54.1* | 4.3 | /

Compound activity as filed in PubChem BioAssay.
